Measured values taken from ChEMBL document CHEMBL1155278, “3,4-Diaryl-isoxazoles and -imidazoles as potent dual inhibitors of p38alpha mitogen activated protein kinase and casein kinase 1delta” (J Med Chem, 2009).

Key:
[1] = biological target: T1, Serine/threonine-protein kinase Nek2 (Homo sapiens) (UniProt P51955); assay: Inhibition of NEK2a assessed as residual activity at 0.1 uM by Cherenkov counting relative to control in presence of 50 uM ATP
T1 sequence (whole entry): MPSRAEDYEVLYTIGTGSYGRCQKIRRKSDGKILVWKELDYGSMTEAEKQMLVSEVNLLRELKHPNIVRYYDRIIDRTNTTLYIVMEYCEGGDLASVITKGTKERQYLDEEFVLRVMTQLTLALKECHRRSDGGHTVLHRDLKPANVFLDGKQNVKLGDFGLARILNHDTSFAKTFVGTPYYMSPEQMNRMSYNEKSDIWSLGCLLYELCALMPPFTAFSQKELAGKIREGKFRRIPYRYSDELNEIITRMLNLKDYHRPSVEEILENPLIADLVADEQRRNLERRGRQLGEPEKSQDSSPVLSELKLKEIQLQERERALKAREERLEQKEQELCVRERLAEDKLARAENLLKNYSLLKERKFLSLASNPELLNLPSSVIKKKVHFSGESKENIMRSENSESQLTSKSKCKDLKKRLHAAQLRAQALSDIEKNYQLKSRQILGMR
Summary of the method: (§1)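 Single-concentration selectivity screen at 0.1 μM against a panel of 76 protein kinases. Each kinase was run at an ATP level approximating its Km for ATP. Output is mean residual activity as % of the control assay without compound, n = 3 ± SD.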

[2] = biological target: Serine/threonine-protein kinase Nek6 (Homo sapiens) (UniProt Q9HC98); assay: Inhibition of NEK6 assessed as residual activity at 0.1 uM by Cherenkov counting relative to control in presence of 50 uM ATP; summary of the method: as §1
[3] = biological target: T2, Serine/threonine-protein kinase Sgk1 (Homo sapiens) (UniProt O00141); assay: Inhibition of SGK1 assessed as residual activity at 0.1 uM by Cherenkov counting relative to control in presence of 20 uM ATP
T2 sequence (whole entry): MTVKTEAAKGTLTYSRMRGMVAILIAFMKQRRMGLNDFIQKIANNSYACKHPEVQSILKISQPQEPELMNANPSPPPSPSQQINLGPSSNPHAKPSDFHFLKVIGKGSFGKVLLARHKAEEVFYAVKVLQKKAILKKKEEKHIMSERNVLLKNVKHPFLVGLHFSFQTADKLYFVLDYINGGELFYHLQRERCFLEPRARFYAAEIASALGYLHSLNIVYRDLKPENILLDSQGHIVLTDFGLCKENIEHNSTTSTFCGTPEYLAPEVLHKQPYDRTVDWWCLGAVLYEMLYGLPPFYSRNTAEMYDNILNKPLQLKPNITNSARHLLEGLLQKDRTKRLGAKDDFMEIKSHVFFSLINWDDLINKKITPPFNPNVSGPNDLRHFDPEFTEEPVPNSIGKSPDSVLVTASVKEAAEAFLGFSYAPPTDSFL
Summary of the method: (§2)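 Single-concentration screen at 0.1 μM in a 76-kinase panel. ATP for each kinase was set near its Km for ATP. Residual activity is given as a percentage of control assays without compound, mean of n = 3 ± SD.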

[4] = biological target: Mitogen-activated protein kinase 3 (Homo sapiens) (UniProt P27361); assay: Inhibition of ERK1 assessed as residual activity at 0.1 uM by Cherenkov counting relative to control in presence of 5 uM ATP
Summary of the method: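 Single-concentration screen at 0.1 µM across a panel of 76 protein kinases. Each kinase was run at an ATP concentration approximating its ATP Km. Results are % mean residual activity versus control assays without compound (n = 3 ± SD).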

[5] = biological target: Ribosomal protein S6 kinase alpha-1 (Homo sapiens) (UniProt Q15418); assay: Inhibition of RSK1 assessed as residual activity at 0.1 uM by Cherenkov counting relative to control; summary of the method: as §2
[6] = biological target: Casein kinase I isoform delta (Homo sapiens, UniProt P48730); assay: Inhibition of CK1delta at 10 uM by Cherenkov counting in presence of 20 uM ATP
[7] = biological target: SRSF protein kinase 1 (Homo sapiens) (UniProt Q96SB4); assay: Inhibition of SRPK1 assessed as residual activity at 10 uM by Cherenkov counting relative to control in presence of 50 uM ATP
Summary of the method: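 Single-concentration profiling at 10 μM in a 78-kinase panel. Kinase activity is expressed as a percentage of control assays run without compound.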

[8] = biological target: T3, Serine/threonine-protein kinase Chk1 (Homo sapiens) (UniProt O14757); assay: Inhibition of CHK1 assessed as residual activity at 10 uM by Cherenkov counting relative to control in presence of 20 uM ATP
T3 sequence (whole entry): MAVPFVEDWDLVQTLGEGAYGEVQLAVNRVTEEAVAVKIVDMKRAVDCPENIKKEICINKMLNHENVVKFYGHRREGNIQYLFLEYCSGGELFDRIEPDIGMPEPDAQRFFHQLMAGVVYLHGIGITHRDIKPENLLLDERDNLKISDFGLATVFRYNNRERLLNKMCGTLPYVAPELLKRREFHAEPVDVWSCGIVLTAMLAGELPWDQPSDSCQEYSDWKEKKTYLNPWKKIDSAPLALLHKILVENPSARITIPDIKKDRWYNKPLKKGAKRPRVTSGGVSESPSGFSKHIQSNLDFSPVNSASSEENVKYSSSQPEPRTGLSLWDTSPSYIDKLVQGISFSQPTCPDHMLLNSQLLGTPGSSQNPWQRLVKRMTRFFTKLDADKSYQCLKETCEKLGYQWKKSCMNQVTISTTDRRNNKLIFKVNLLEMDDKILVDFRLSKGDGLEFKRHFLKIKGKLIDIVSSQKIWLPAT
Summary of the method: (§3)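 Single-point profiling at 10 µM in a panel of 78 protein kinases. Kinase activity is expressed as a percentage relative to control assays without compound.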

[9] = biological target: Cyclin-dependent kinase 2/cyclin A (Homo sapiens) (UniProt P24941+P20248+P78396); assay: Inhibition of CDK2/cyclin A assessed as residual activity at 10 uM by Cherenkov counting relative to control in presence of 20 uM ATP; format: protein-complex assay; summary of the method: as §3

Chain of Ribosomal protein S6 kinase alpha-1 (Homo sapiens) (Q15418 whole entry, canonical isoform): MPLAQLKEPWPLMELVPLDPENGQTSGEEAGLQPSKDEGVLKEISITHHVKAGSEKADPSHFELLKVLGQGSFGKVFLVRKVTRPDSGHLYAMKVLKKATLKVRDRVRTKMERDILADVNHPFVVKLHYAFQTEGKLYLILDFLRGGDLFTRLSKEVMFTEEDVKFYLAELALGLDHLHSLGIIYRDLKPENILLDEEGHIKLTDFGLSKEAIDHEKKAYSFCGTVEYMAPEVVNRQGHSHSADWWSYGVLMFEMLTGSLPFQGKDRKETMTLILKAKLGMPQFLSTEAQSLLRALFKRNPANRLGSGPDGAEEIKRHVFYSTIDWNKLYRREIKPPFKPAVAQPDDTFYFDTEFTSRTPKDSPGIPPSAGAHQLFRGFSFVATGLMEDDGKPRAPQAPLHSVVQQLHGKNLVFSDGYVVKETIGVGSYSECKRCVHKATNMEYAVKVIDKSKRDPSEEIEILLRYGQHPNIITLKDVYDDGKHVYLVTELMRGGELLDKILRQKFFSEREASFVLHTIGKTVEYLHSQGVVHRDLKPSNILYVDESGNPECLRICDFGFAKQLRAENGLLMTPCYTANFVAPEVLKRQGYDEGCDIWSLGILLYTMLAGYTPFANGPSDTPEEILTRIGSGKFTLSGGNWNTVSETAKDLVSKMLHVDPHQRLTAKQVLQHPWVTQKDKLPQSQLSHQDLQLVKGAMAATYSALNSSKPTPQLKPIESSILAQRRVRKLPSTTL
Chain of SRSF protein kinase 1 (Homo sapiens) (Q96SB4 whole entry): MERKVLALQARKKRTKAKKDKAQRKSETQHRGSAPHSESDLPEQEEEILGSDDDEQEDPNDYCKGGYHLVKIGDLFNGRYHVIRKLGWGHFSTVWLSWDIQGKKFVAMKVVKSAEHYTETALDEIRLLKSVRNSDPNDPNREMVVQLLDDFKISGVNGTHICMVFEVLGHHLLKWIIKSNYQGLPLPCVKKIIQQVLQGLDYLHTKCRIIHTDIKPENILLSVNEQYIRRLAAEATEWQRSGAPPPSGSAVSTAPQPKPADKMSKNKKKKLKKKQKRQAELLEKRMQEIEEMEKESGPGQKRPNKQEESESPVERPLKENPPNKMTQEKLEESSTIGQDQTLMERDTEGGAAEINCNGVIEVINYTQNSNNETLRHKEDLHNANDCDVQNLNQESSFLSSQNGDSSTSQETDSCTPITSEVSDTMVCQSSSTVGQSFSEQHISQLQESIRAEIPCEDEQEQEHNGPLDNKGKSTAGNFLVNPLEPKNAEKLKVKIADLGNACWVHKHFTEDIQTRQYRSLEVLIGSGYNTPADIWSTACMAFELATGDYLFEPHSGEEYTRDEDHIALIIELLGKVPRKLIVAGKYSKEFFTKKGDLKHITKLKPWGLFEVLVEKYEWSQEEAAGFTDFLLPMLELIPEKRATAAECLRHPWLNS
Chain of Serine/threonine-protein kinase Nek6 (Homo sapiens) (Q9HC98 whole entry): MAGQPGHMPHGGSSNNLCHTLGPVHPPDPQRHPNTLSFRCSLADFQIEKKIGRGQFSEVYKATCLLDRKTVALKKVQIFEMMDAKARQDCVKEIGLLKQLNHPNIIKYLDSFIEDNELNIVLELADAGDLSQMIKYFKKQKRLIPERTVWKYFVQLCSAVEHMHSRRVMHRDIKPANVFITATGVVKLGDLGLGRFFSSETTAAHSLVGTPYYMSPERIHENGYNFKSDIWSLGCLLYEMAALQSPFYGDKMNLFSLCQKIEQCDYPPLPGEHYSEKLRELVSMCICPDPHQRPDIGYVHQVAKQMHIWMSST
Chain of Casein kinase I isoform delta (P48730 whole entry, looked up, canonical isoform): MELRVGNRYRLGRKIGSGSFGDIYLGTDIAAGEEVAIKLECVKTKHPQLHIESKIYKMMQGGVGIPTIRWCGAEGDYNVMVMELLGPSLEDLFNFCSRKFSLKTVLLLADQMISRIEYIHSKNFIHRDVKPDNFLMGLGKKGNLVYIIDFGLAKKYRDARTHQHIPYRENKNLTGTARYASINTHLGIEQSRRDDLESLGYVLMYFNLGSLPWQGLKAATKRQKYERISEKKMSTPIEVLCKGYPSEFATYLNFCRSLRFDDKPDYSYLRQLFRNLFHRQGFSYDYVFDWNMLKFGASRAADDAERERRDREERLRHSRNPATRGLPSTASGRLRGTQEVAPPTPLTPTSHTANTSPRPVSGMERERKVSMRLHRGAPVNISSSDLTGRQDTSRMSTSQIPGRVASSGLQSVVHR
Chain of Mitogen-activated protein kinase 3 (Homo sapiens) (P27361 whole entry): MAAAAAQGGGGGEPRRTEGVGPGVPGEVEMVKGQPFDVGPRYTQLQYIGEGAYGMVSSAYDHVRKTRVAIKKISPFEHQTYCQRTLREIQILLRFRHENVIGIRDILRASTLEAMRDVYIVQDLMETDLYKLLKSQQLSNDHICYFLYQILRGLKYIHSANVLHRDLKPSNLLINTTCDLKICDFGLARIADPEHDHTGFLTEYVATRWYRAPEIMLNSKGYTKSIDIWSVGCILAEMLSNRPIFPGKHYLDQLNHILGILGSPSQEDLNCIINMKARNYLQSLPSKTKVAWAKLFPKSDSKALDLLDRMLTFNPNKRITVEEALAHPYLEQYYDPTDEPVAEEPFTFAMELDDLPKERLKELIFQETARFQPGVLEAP

Question: How did the Activity [1] turn out when COc1ccc(/C=C/C(=O)Nc2cc(-c3[nH]c(SC)nc3-c3ccc(F)cc3)ccn2)c(OC)c1 was run?
Answer: Its Activity is 91%.

Question: What about the Activity [2] of the same molecule?
Answer: The Activity was 90%.

Question: What about the Activity [3] of the same molecule?
Answer: Its Activity is 87%.

Question: And the Activity [4]?
Answer: The Activity was 94%.

Question: And the Activity [5]?
Answer: Its Activity is 78%.

Question: Which results are given for COc1ccc(/C=C/C(=O)Nc2cc(-c3[nH]c([S+](C)[O-])nc3-c3ccc(F)cc3)ccn2)c(OC)c1 (stereo not drawn)?
Answer: Activity [1]: 92%; Activity [2]: 111%; Activity [3]: 87%; Activity [4]: 101%; Activity [5]: 80%

Question: Which inhibition [6] does the source give for CC(C)c1onc(-c2ccc(F)cc2)c1-c1ccncc1 here?
Answer: The inhibition was 90%.

Question: And the Activity [7]?
Answer: The Activity was 81%.

Question: And the Activity [8]?
Answer: The Activity was 91%.

Question: And the Activity [9]?
Answer: Its Activity is 96%.

Question: How did the inhibition [6] turn out when CC(C)c1noc(-c2ccc(F)cc2)c1-c1ccncc1 was run?
Answer: The inhibition was 40%.

Question: And the Activity [7]?
Answer: The Activity was 86%.

Question: What about the Activity [8] of the same molecule?
Answer: Its Activity is 102%.

Question: What about the Activity [9] of the same molecule?
Answer: The Activity was 98%.
